Test results from ChEMBL document CHEMBL5136969, “A niclosamide-tobramycin hybrid adjuvant potentiates cefiderocol against P. aeruginosa” (2021).
The source made the active and inactive calls.

How the values were obtained:
Enterobacter cloacae [1] = assay: Antibacterial activity against Enterobacter cloacae 121187 assessed as reduction in bacterial growth after 18 hrs in presence of cefiderocol by microbroth dilution method; assay type: functional
Outline: (§1)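 Checkerboard in Mueller-Hinton broth: cefiderocol 2-fold diluted on one axis, adjuvant 2-fold on the other. Overnight cultures were adjusted to 0.5 McFarland in saline, diluted 1:50 in MHB, and inoculated at about 5 × 10^5 CFU/mL. Incubation was 18 h at 37 °C. Turbidity was read visually and confirmed at 590 nm. FIC index = FIC of antibiotic + FIC of adjuvant; ≤0.5 synergy, >4 antagonism.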

Pseudomonas aeruginosa [2] = assay: Potentiation of moxifloxacin-induced antibiotic activity against Pseudomonas aeruginosa PAO1 assessed as reduction in microbial growth at 8 ug/ml up to 24 hrs by microbroth dilution method; assay type: functional; conditions: dose 8 µg/ml
Pseudomonas aeruginosa [3] = assay: Antibacterial activity against MDR clinical isolate Pseudomonas aeruginosa PA262 assessed as potentiation of cefiderocol antibacterial activity by measuring FIC index after 18 hrs by microbroth dilution method; assay type: functional
Outline: (§2)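 Checkerboard in MHB. Cefiderocol was 2-fold serially diluted along one axis and the adjuvant along the other. Inoculum was prepared from 0.5 McFarland saline suspensions diluted 1:50 in MHB, giving about 5 × 10^5 CFU/mL final. Plates ran 18 h at 37 °C, with turbidity confirmed at 590 nm. FIC = combination MIC ÷ MIC alone for each agent, and FIC index = sum of both. Interpretation: ≤0.5 synergy, >0.5–4 additive, >4 antagonism.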

Pseudomonas aeruginosa [4] = assay: Potentiation of cefotaxime-induced antibiotic activity against MDR clinical isolate Pseudomonas aeruginosa PA260 assessed as MIC fold reduction at 8 ug/ml after 18 hrs by microbroth dilution method; assay type: functional, organism-based; conditions: dose 8.0 µg/ml
Outline: (§3)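 Initial screen in MHB using a fixed 8 μg mL−1 of adjuvant combined with each antibiotic under 2-fold dilution. Broth microdilution used about 5 × 10^5 CFU/mL at 37 °C for 18 h, with visible turbidity read and confirmed at 590 nm. Fold-potentiation = antibiotic MIC alone ÷ antibiotic MIC with adjuvant.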

Pseudomonas aeruginosa [5] = assay: Potentiation of erythromycin-induced antibiotic activity against Pseudomonas aeruginosa PAO1 assessed as MIC fold reduction at 8 ug/ml after 18 hrs by microbroth dilution method; assay type: functional; conditions: dose 8 µg/ml
Outline: (§4)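 Adjuvant held at a fixed 8 μg/mL while the antibiotic was 2-fold serially diluted in Mueller-Hinton broth (MHB), per CLSI microbroth dilution. Overnight cultures were adjusted in saline to 0.5 McFarland, then diluted 1:50 in MHB to about 5 × 10^5 CFU/mL final, and incubated 18 h at 37 °C. MIC was the lowest concentration with no visible turbidity, confirmed at 590 nm. Fold potentiation = MIC alone / MIC with adjuvant.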

Pseudomonas aeruginosa [6] = assay: Antibacterial activity against MDR clinical isolate Pseudomonas aeruginosa PA88949 assessed as potentiation of cefiderocol antibacterial activity by measuring FIC index after 18 hrs by microbroth dilution method; assay type: functional
Outline: (§5)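 Checkerboard in MHB (iron-replete, not iron-depleted CAMHB). Cefiderocol was 2-fold serially diluted along one axis and the adjuvant along the other. Inoculum was 0.5 McFarland diluted 1:50, about 5 × 10^5 CFU/mL final. Incubation was 18 h at 37 °C, with turbidity read visually and confirmed at 590 nm. FIC was the MIC in combination over the MIC alone for each agent, and the FIC index was their sum. Cut-offs were ≤0.5 synergy, >0.5–4 additive, >4 antagonism.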

Escherichia coli [7] = assay: Antibacterial activity against Escherichia coli ATCC 25922 assessed as reduction in bacterial growth after 18 hrs in presence of cefiderocol by microbroth dilution method; assay type: functional; outline: as §1
Pseudomonas aeruginosa [8] = assay: Antibacterial activity against MDR clinical isolate Pseudomonas aeruginosa PA259 assessed as reduction in bacterial growth after 18 hrs in presence of cefiderocol by microbroth dilution method; assay type: functional; outline: as §2
Escherichia coli [9] = assay: Potentiation of ciprofloxacin-induced antibiotic activity against Escherichia coli ATCC 25922 assessed as MIC fold reduction at 8 ug/ml after 18 hrs by microbroth dilution method; assay type: functional; conditions: dose 8 µg/ml; outline: as §4
Pseudomonas aeruginosa [10] = assay: Antibacterial activity against MDR clinical isolate Pseudomonas aeruginosa PA86052 assessed as potentiation of cefiderocol antibacterial activity by measuring FIC index after 18 hrs by microbroth dilution method; assay type: functional; outline: as §5
Enterobacter cloacae [11] = assay: Antibacterial activity against Enterobacter cloacae 118564 assessed as reduction in bacterial growth after 18 hrs by microbroth dilution method; assay type: functional
Outline: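 CLSI microbroth dilution in MHB. Overnight cultures were adjusted to 0.5 McFarland in saline, diluted 1:50, and inoculated at about 5 × 10^5 CFU/mL. Agents were 2-fold serially diluted and incubated 18 h at 37 °C. MIC is the lowest concentration without visible turbidity, confirmed by absorbance at 590 nm. Medium with and without cells served as controls.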

Staphylococcus aureus [12] = assay: Antibacterial activity against methicillin-resistant Staphylococcus aureus ATCC 33592 assessed as reduction in bacterial growth after 18 hrs by microbroth dilution method; assay type: functional
Outline: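 Broth microdilution per CLSI in Mueller-Hinton broth (MHB). Overnight cultures were adjusted to 0.5 McFarland in saline, diluted 1:50 in MHB, and added at about 5 × 10^5 CFU/mL final to equal volumes of 2-fold serial dilutions of agent. Incubation was 18 h at 37 °C. MIC was the lowest concentration with no visible turbidity, confirmed by absorbance at 590 nm.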

Pseudomonas aeruginosa [13] = assay: Potentiation of cefiderocol-induced antibiotic activity against MDR clinical isolate Pseudomonas aeruginosa PA264 assessed as MIC fold reduction at 8 ug/ml after 18 hrs by microbroth dilution method; assay type: functional, organism-based; conditions: dose 8.0 µg/ml; outline: as §3
Staphylococcus aureus [14] = assay: Antibacterial activity against Staphylococcus aureus ATCC 29213 assessed as reduction in bacterial growth after 18 hrs by microbroth dilution method; assay type: functional
Outline: (§6)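 CLSI broth microdilution. Overnight cultures were adjusted in saline to 0.5 McFarland, diluted 1:50 in Mueller-Hinton broth (MHB), and inoculated at about 5 × 10^5 CFU/mL. Agents were 2-fold serially diluted in MHB, mixed 1:1 with inoculum, and held at 37 °C for 18 h. MIC was the lowest concentration with no visible turbidity, confirmed at 590 nm.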

Acinetobacter baumannii [15] = assay: Antibacterial activity against Acinetobacter baumannii ATCC 17978 assessed as potentiation of cefiderocol antibacterial activity by measuring FIC after 18 hrs by microbroth dilution method; assay type: functional; outline: as §1
Acinetobacter baumannii [16] = assay: Potentiation of cotrimoxazole-induced antibiotic activity against Acinetobacter baumannii ATCC 17978 assessed as MIC fold reduction at 8 ug/ml after 18 hrs by microbroth dilution method; assay type: functional; conditions: dose 8 µg/ml; outline: as §4
Escherichia coli [17] = assay: Potentiation of doxycycline-induced antibiotic activity against Escherichia coli ATCC 25922 assessed as MIC fold reduction at 8 ug/ml after 18 hrs by microbroth dilution method; assay type: functional; conditions: dose 8 µg/ml; outline: as §4
Escherichia coli [18] = assay: Potentiation of ceftazidime-induced antibiotic activity against Escherichia coli ATCC 25922 assessed as MIC fold reduction at 8 ug/ml after 18 hrs by microbroth dilution method; assay type: functional; conditions: dose 8 µg/ml; outline: as §4
Klebsiella pneumoniae = assay: Antibacterial activity against Klebsiella pneumoniae KP113254 assessed as reduction in bacterial growth after 18 hrs by microbroth dilution method; assay type: functional; outline: as §6
Enterobacter cloacae [19] = assay: Antibacterial activity against Enterobacter cloacae 121187 assessed as potentiation of cefiderocol antibacterial activity by measuring FIC after 18 hrs by microbroth dilution method; assay type: functional; outline: as §1
Pseudomonas aeruginosa [20] = assay: Potentiation of cefotaxime-induced antibiotic activity against Pseudomonas aeruginosa PAO1 assessed as MIC fold reduction at 8 ug/ml after 18 hrs by microbroth dilution method; assay type: functional; conditions: dose 8 µg/ml; outline: as §4

Compound: NC[C@H]1O[C@H](O[C@H]2[C@H](OCCCCc3cn(-c4ccc(NC(=O)c5cc(Cl)ccc5O)cc4)nn3)[C@@H](O[C@H]3O[C@H](CO)[C@@H](O)[C@H](N)[C@H]3O)[C@H](N)C[C@@H]2N)[C@H](N)C[C@@H]1O
- MIC (Enterobacter cloacae [1]): 0.25 µg/mL
- Activity (Pseudomonas aeruginosa [2]): >3 log10CFU/ml
- FIC (Pseudomonas aeruginosa [3]): 0.25
- Activity (Pseudomonas aeruginosa [4]): Active
- fold change (FC) (Pseudomonas aeruginosa [5]): 4
- FIC (Pseudomonas aeruginosa [6]): 1
- MIC (Escherichia coli [7]): 0.25 µg/mL
- MIC (Pseudomonas aeruginosa [8]): 4 µg/mL
- fold change (FC) (Escherichia coli [9]): 4
- FIC (Pseudomonas aeruginosa [10]): 1
- MIC (Enterobacter cloacae [11]): > 128 µg/mL
- MIC (Staphylococcus aureus [12]): > 128 µg/mL
- Activity (Pseudomonas aeruginosa [13]): Active
- MIC (Staphylococcus aureus [14]): > 128 µg/mL
- FIC (Acinetobacter baumannii [15]): 0.25
- fold change (FC) (Acinetobacter baumannii [16]): 4
- fold change (FC) (Escherichia coli [17]): 4
- fold change (FC) (Escherichia coli [18]): 4
- MIC (Klebsiella pneumoniae): > 128 µg/mL
- FIC (Enterobacter cloacae [19]): 1
- fold change (FC) (Pseudomonas aeruginosa [20]): 4
